Measurements published in ChEMBL document CHEMBL4145530, “Design, synthesis and pharmacological evaluation of N-benzyl-piperidinyl-aryl-acylhydrazone derivatives as donepezil hybrids: Discovery of novel multi-target anti-alzheimer prototype drug candidates” (Eur J Med Chem, 2018).
Activity calls are given as the source filed them.

Key:
[1] = biological target: Acetylcholinesterase (Electrophorus electricus) (UniProt O42275); assay: (§1) Inhibition of electric eel AChE using acetylthiocholine iodide as substrate preincubated for 10 mins followed by substrate addition by Ellman's method
Acetylcholinesterase (Electrophorus electricus), sequence (O42275 24-633 limits assumed): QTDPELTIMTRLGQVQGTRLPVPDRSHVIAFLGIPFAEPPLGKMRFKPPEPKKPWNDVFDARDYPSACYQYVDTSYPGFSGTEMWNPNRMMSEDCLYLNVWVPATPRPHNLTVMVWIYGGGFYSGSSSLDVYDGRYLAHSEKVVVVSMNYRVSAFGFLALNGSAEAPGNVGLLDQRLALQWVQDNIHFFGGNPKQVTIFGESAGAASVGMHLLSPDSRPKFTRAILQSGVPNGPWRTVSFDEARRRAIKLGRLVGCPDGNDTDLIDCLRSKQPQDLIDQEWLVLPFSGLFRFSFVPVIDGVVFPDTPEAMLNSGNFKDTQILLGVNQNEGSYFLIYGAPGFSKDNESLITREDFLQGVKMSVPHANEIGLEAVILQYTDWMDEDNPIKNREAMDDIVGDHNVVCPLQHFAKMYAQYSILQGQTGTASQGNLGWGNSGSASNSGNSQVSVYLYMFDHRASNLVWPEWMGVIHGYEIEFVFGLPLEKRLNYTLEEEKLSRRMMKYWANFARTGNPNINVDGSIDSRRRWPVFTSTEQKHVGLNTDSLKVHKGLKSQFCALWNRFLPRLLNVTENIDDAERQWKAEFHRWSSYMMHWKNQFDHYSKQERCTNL

Acetylcholinesterase [2] = biological target: T1, Acetylcholinesterase (Electrophorus electricus, UniProt O42275); assay: as §1
T1 sequence (O42275 whole entry): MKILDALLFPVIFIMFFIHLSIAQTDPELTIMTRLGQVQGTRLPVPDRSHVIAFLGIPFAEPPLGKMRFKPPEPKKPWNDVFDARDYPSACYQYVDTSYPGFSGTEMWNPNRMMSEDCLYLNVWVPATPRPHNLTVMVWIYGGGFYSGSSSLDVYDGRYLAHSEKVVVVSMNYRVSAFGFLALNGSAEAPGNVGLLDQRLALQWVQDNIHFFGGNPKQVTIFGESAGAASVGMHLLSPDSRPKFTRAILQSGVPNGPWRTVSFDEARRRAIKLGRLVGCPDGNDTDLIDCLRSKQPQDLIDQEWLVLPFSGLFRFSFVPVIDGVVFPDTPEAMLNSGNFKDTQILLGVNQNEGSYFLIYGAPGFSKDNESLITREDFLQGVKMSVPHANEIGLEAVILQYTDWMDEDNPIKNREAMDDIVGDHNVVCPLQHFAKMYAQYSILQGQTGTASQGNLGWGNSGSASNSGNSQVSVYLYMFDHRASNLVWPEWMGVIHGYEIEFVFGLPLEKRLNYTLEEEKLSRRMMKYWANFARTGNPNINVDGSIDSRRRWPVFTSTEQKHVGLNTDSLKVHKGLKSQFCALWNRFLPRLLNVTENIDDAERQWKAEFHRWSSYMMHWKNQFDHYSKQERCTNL

SH-SY5Y [3] = assay: Neuroprotection in human SH-SY5Y cells assessed as inhibition of amyloid beta (1 to 42) oligomer-induced neuronal death at 10 uM after 24 hrs by propidium iodide staining based fluorescence microscopic method; format: functional, cell-based
Outline: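 After plating at 5×10^3 cells/well and growing 24 h, SH-SY5Y cells were co-exposed to compound and Aβ1-42 oligomers (10 µM) for 24 h at 37 °C. Cells were stained with propidium iodide in PBS for 10 min. Dead cells were counted by fluorescence microscopy in four fields of 50–100 cells and expressed as PI-positive/total × 100. Three independent experiments.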

Acetylcholinesterase [4] = biological target: T1, Acetylcholinesterase; assay: Non-competitive inhibition of electric eel AChE using acetylthiocholine iodide as substrate preincubated for 10 mins followed by substrate addition by Ellman's method
Outline: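 Substrate-competition kinetics with E. electricus AChE by Ellman's method: 10 min enzyme–DTNB–compound preincubation in 0.1 M phosphate, pH 7.4, then acetylthiocholine; A412 was read every 12 s for 5 min at rt. Three independent data sets, each in triplicate, were averaged and fitted to a simple noncompetitive model. That model was compared with mixed linear inhibition by AICc probability ratio.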

HepG2 [5] = assay: Genotoxicity in human HepG2 cells assessed as induction of DNA damage by measuring comet tail moment at 20 to 40 uM by alkaline comet assay; format: toxicity, cell-based; settings: hepg2, 40 µM
Outline: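 HepG2 cells were exposed 6 h to 20 or 40 µM, then trypsinised; viability was checked by trypan blue. Cells were embedded in low-melting agarose and lysed at 4 °C, pH 10, for 24 h. DNA was unwound 20 min in pH 13 buffer, then electrophoresed 25 V/300 mA for 25 min, neutralised and stained with SYBR Green. Tail moment was scored on 50 nuclei per slide in triplicate slides; 3 independent experiments. Doxorubicin and UV light served as positive controls.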

Mus musculus [6] = assay: Anti-inflammatory activity in C57Bl/6 mouse model of amyloid beta (1 to 42) oligomer-induced neuroinflammation assessed as inhibition of neurodegeneration in CA1 region of ipsilateral hippocampus at 100 mg/kg, ip pretreated for 1.5 hrs followed by amyloid beta (1 to 42) oligomer addition and measured after 7 days by Fluoro-Jade C staining based fluorescence microscopic assay; format: functional, organism-based
Outline: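 C57Bl/6 male mice were dosed i.p. at 100 mg/kg 1.5 h before stereotactic right intrahippocampal Aβ1-42 oligomer injection (400 pmol/0.5 µL), with PBS as control. After 7 days, hippocampal sections were stained with Fluoro-Jade C (0.0001%) after NaOH/ethanol and permanganate steps. Five CA1 images per hippocampus were imaged under fluorescence and pixel intensity quantified, n=10.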

Mus musculus [7] = assay: Anti-inflammatory activity in Swiss mouse assessed as reduction in carrageenan-induced paw edema by measuring paw volume […] po pretreated for 1 hr followed by carrageenan injection and measured after 1 to 5 hrs by plethysmometric method (reference value: 67.73 +/- 4.2 uL); format: functional
Outline: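 Male Swiss mice (22–28 g) were fasted overnight and dosed orally with vehicle (2% DMSO in sterile saline), compound or indomethacin 1 h before intraplantar carrageenan. Groups (n=10) were matched on basal paw volume. Right hind paw volume was read by plethysmometer at 1, 3 and 5 h and expressed as change from basal.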

SH-SY5Y [8] = assay: cells; format: ADME, cell-based; settings: Homo sapiens, 24 h
[9] = biological target: T2, Prostaglandin G/H synthase 1 (Ovis aries) (UniProt P05979); assay: Inhibition of ovine COX1 at 10 uM using arachidonic acid as substrate preincubated for 120 mins followed by substrate addition measured for 5 secs by chemiluminescence assay relative to control
T2 sequence (whole entry): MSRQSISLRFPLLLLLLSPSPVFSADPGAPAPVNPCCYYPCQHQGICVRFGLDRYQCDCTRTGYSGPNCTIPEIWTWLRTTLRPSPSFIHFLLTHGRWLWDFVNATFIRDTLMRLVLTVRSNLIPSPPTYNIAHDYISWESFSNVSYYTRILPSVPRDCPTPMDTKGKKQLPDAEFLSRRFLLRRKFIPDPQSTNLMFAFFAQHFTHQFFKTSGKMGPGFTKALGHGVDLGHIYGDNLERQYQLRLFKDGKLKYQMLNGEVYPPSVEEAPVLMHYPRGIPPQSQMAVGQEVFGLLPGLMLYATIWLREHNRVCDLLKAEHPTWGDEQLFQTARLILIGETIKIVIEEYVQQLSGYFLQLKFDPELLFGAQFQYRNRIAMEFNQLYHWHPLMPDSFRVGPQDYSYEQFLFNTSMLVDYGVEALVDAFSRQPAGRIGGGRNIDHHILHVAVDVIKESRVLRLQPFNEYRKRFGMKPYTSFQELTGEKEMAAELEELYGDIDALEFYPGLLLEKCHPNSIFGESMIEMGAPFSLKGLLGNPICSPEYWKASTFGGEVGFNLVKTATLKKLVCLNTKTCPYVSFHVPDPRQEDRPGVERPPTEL
Outline: (§2)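 COX-1 or COX-2 with heme was preincubated 120 min with compound (10 µM) in assay buffer. Arachidonic acid and a chemiluminescent substrate were then added at room temperature and peroxidative activity was read for 5 s; ibuprofen was the reference. Selectivity index was taken as the ratio of maximum COX-2 inhibition to COX-1 inhibition. Two independent experiments.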

Mus musculus [10] = assay: Inhibition of serum COX1 level in Swiss mouse model of carragenan-induced paw edema at 100 mM/kg, po pretreated for 1 hr followed by carrageenan treatment measured after 3 hrs by ELISA; format: functional
Outline: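 Swiss mice (n=8) received compound (100 mM/kg) or vehicle orally 1 h before intraplantar carrageenan; indomethacin was the positive control. Three hours later, blood was drawn from the heart under chloral hydrate anaesthesia and serum was collected. COX-1 and COX-2 protein was measured by sandwich ELISA read at 450 nm and expressed as percent COX level.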

Mus musculus [11] = assay: Antinociceptive activity in carrageenan-induced Swiss mouse model of mechanical hyperalgesia assessed as mechanical hyperalgesic index pretreated orally for 1 hr followed by carrageenan challenge by Von Frey filament assay; format: functional
Outline: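 Swiss mice were placed in wire-screen acrylic boxes 60 min before testing. Vehicle, compound or indomethacin was given orally 1 h before intraplantar carrageenan. Mechanical threshold was found by the von Frey up-and-down method, with at least 6 trials at 10 s intervals, raising filament mass until paw withdrawal. Results are given as threshold in grams; n=8.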

THP-1 = assay: Anti-inflammatory activity in human THP1 cells assessed as inhibition of LPS-induced TNFalpha production at 10 uM after 24 hrs by ELISA relative to control; format: functional; settings: THP-1, 24 h
Outline: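 Human monocytic THP-1 cells (5×10^5 cells/mL) were given LPS 1 µg/mL with or without compound at 10 µM for 24 h. Cells were spun out at 500 × g and the medium kept at −80 °C. Secreted IL-1β and TNFα were measured with high-sensitivity ELISA. Three independent experiments.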

[12] = biological target: Acetylcholinesterase (Electrophorus electricus) (UniProt O42275); assay: Inhibition of electric eel AChE at 100 uM using acetylthiocholine iodide as substrate preincubated for 10 mins followed by substrate addition by Ellman's method relative to control
[13] = Selectivity ratio of compound effect for inhibition of human COX2 to compound effect for inhibition of ovine COX1; outline: as §2
HepG2 [14] = assay: cells; format: ADME, cell-based; settings: Homo sapiens, HepG2, 6 h

With `O=C(N/N=C/c1ccc(Cl)cc1)c1ccc(CN2CCCC(O)C2)cc1` (stereo not given) the inhibition [1] was “Dose-dependent effect”, the IC50 (Acetylcholinesterase [2]) was 25.4 µM and the inhibition (SH-SY5Y [3]) was “Active”. The Ki (Acetylcholinesterase [4]) was 7.76 µM, the Activity (HepG2 [5]) was “Non-Toxic” and the inhibition (Mus musculus [6]) was “Active”. For the same molecule, the Activity (Mus musculus [7]) was 17.14 µL, the IC50 (SH-SY5Y [8]) was > 80 µM and the inhibition [9] was 51%. For the same molecule, the “inhibition (INH)” value (Mus musculus [10]) was 27%, the Activity_index (Mus musculus [11]) was 168.3 and the inhibition at 10 µM (THP-1) was 98%. The inhibition [12] was > 60%, the Selectivity ratio [13] was 1.27 and the IC50 (HepG2 [14]) was > 80 µM.

In the case of `O=C(N/N=C/c1ccc(F)cc1)c1ccc(CN2CCCC(O)C2)cc1` (stereo not given), the inhibition [1] is reported as “Dose-dependent effect”, the IC50 (Acetylcholinesterase [2]) is reported as 8.65 µM and the inhibition (SH-SY5Y [3]) is reported as “Active”. The Ki (Acetylcholinesterase [4]) was 13.4 µM, the Activity (HepG2 [5]) was “Non-Toxic” and the inhibition (Mus musculus [6]) was “inactive”. The Activity (Mus musculus [7]) was 20 µL, the IC50 (SH-SY5Y [8]) was > 80 µM and the inhibition [9] was 64%. For the same molecule, the “inhibition (INH)” value (Mus musculus [10]) was 34%, the Activity_index (Mus musculus [11]) was 178.9 and the inhibition at 10 µM (THP-1) was 69%. The inhibition [12] was > 60%, the Selectivity ratio [13] was 0.83 and the IC50 (HepG2 [14]) was > 80 µM.
